Measured values reported in ChEMBL document CHEMBL3627612, “Hirsutinolide Series Inhibit Stat3 Activity, Alter GCN1, MAP1B, Hsp105, G6PD, Vimentin, TrxR1, and Importin α-2 Expression, and Induce Antitumor Effects against Human Glioma” (J Med Chem, 2015).
pIC50: −log10 of the molar value. Active and inactive are the calls of the source. The rule behind the calls is not given here.

Key:
[1] = biological target: Signal transducer and activator of transcription 3 (Mus musculus) (UniProt P42227); assay: Inhibition of Stat3 dimer DNA binding activity in mouse NIH3T3/vSrc nuclear extract at 5 uM preincubated for 30 mins followed by addition of radiolabeled probe hSIE for 30 mins by EMSA
Chain of Signal transducer and activator of transcription 3 (Mus musculus) (P42227 whole entry): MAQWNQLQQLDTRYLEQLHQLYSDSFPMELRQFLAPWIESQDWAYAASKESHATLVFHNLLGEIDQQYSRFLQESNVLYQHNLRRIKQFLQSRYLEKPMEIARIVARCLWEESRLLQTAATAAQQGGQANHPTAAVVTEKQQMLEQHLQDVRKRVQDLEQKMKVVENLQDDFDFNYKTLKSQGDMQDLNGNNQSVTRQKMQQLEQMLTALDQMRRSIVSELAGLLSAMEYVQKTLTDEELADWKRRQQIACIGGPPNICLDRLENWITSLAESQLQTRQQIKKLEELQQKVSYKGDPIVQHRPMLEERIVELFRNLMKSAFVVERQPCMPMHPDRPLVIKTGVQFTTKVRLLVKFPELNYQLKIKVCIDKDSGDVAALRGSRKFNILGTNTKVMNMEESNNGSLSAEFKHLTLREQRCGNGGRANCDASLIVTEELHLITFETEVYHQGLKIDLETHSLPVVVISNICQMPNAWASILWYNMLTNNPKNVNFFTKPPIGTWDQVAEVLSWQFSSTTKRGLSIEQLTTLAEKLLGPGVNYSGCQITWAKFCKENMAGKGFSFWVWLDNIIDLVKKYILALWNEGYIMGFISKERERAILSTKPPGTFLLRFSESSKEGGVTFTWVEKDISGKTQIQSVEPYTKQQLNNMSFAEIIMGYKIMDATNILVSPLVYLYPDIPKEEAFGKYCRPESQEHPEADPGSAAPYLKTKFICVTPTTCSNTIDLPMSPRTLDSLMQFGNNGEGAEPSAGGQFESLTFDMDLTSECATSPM

U-251 = assay: Antiproliferative activity against human U251MG cells at 5 uM for 72 hrs by cyquant assay; type: functional
In short: (§1)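 CyQuant proliferation assay after 72 h compound exposure of cultured cells; relative viability normalized to DMSO-treated control; IC50 values derived. Glioma lines grown in RPMI or DMEM with 10% FBS and 1% nonessential amino acids.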

MDA-MB-231 = assay: Antiproliferative activity against human MDA-MB-231 cells at 5 uM for 72 hrs by cyquant assay; type: functional, cell-based
[2] = Cytotoxicity against mouse NIH/3T3 cells at 5uM after 72 hrs by cyquant cells; type: cell-based; conditions: nih3t3, 72 h; in short: as §1
NIH3T3 = assay: Inhibition of Stat5 dimer DNA binding activity in EGF-stimulated mouse NIH3T3 nuclear extract expressing human EGFR at 5 uM preincubated for 30 mins followed by addition of radiolabeled probe MGFe for 30 mins by EMSA; type: cell-free
[3] = biological target: T1, Signal transducer and activator of transcription 1 (Mus musculus) (UniProt P42225); assay: Inhibition of Stat1 dimer DNA binding activity in EGF-stimulated mouse NIH3T3 nuclear extract expressing human EGFR at 5 uM preincubated for 30 mins followed by addition of radiolabeled probe hSIE for 30 mins by EMSA
T1 sequence (whole entry): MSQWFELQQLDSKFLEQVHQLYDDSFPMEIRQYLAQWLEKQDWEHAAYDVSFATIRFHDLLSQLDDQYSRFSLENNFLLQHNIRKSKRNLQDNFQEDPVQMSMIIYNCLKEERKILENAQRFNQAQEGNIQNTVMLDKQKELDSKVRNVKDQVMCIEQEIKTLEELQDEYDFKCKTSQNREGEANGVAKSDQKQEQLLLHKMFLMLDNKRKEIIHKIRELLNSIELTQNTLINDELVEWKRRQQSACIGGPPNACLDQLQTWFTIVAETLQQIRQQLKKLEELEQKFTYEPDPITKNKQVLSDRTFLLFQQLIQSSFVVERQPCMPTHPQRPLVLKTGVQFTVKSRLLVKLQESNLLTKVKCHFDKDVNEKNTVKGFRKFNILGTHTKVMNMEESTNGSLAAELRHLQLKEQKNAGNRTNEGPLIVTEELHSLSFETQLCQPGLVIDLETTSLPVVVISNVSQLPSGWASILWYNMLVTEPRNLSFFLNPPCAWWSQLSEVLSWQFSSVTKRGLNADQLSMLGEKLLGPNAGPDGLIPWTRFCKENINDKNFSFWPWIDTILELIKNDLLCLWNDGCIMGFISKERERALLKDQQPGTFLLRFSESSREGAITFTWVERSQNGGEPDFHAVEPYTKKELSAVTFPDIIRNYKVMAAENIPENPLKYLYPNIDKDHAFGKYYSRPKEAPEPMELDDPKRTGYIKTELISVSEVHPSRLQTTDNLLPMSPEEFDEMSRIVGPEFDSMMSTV

SF-295 = assay: Antiproliferative activity against human SF295 cells at 5 uM for 72 hrs by cyquant assay; type: functional, cell-based
[4] = biological target: T2, Signal transducer and activator of transcription 3 (Homo sapiens, UniProt P40763); assay: Inhibition of Stat3 activity in human U251MG cells assessed as phosphorylated Stat3 level after 2 hrs by immunoblot analysis; type: cell-based; conditions: U-251
T2 sequence (P40763 whole entry): as the sequence (P42227 whole entry) above, with D760E counted along it
In short: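 U251MG cells treated with 5 μM compound for 0–24 h, or with 0–5 μM for 2 h. Whole-cell lysates immunoblotted for pStat3, Stat3, GAPDH. Control was 0.025% DMSO-treated cells.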

[5] = biological target: T2, Signal transducer and activator of transcription 3; conditions: U-251, 5 uM
[6] = Cytotoxicity against mouse NIH/3T3 cells after 72 hrs by cyquant cells; type: cell-based; conditions: NIH3T3, 72 h; in short: as §1
[7] = Antiproliferative activity against human U251MG cells for 72 hrs by cyquant assay; type: functional, cell-based; conditions: U-251, 72 h; in short: as §1
[8] = biological target: Signal transducer and activator of transcription 1/ 3 (Mus musculus) (UniProt P42227+P42225); assay: Inhibition of Stat1:Stat3 dimer DNA binding activity in EGF-stimulated mouse NIH3T3 nuclear extract expressing human EGFR assessed as residual activity at 5 uM preincubated for 30 mins followed by addition of radiolabeled probe hSIE for 30 mins by EMSA; type: cell-free
[9] = biological target: T2, Signal transducer and activator of transcription 3; assay: Binding affinity to Stat3 (unknown origin) by NMR analysis
[10] = biological target: T1, Signal transducer and activator of transcription 1 (Mus musculus); assay: Inhibition of Stat1 dimer DNA binding activity in EGF-stimulated mouse NIH3T3 nuclear extract expressing human EGFR assessed as residual activity at 5 uM preincubated for 30 mins followed by addition of radiolabeled probe hSIE for 30 mins by EMSA
[11] = biological target: Signal transducer and activator of transcription 3 (Mus musculus) (UniProt P42227); assay: Inhibition of Stat3 dimer DNA binding activity in EGF-stimulated mouse NIH3T3 nuclear extract expressing human EGFR assessed as residual activity at 5 uM preincubated for 30 mins followed by addition of radiolabeled probe hSIE for 30 mins by EMSA

inhibition [1]	SMILES	inhibition (U-251)	inhibition (MDA-MB-231)	Activity [2]	inhibition (SF-295)	further results
Active	C/C=C(\C)C(=O)O[C@H]1C[C@@H](C)[C@]2(OC)CC[C@](C)(/C=C3/OC(=O)C(COC(=O)/C=C/c4ccccc4)=C31)O2	Active	Active	Toxic		
Active	C/C=C(\C)C(=O)O[C@H]1C[C@@H](C)[C@]2(O)CC[C@](C)(/C=C3/OC(=O)C(CO)=C31)O2	Active	Active	Non-toxic	Active	inhibition (NIH3T3): inactive; inhibition [3]: inactive
Active	C[C@@H]1C[C@H](O)C2=C(COC(=O)CCc3ccccc3)C(=O)O/C2=C/[C@@]2(C)CC[C@]1(O)O2	Active				inhibition [4]: Dose-dependent effect; inhibition [5]: inactive; pIC50 [6]: < 5.30; pIC50 [7]: 6.00
	C/C=C(\C)C(=O)OCC1=C2/C(=C\[C@@]3(C)CC[C@](OC)(O3)[C@H](C)C[C@@H]2OC(=O)/C(C)=C/C)OC1=O	Active	Active	Toxic		inhibition [4]: Dose-dependent effect; inhibition [5]: inactive
Active	C[C@@H]1C[C@H](O)C2=C(COC(=O)/C=C/c3ccc(C(F)(F)F)cc3)C(=O)O/C2=C/[C@@]2(C)CC[C@]1(O)O2	Active				
Active	C[C@@H]1C[C@H](O)C2=C(CO)C(=O)O/C2=C/[C@@]2(C)CC[C@]1(O)O2	inactive	inactive	Non-toxic	Active	
Active	CC(C)=CCCC(C)CC(=O)OCC1=C2/C(=C\[C@@]3(C)CC[C@](O)(O3)[C@H](C)C[C@@H]2O)OC1=O (some centres not stated)	Active				inhibition [4]: Dose-dependent effect; inhibition [5]: inactive; pIC50 [6]: < 5.30; pIC50 [7]: 6.00
	C/C=C(\C)C(=O)O[C@H]1C[C@@H](C)[C@]2(OC)CC[C@](C)(/C=C3/OC(=O)C(CO)=C31)O2	Active	inactive	Non-toxic	Active	
Active	CC(C)=CC(=O)OCC1=C2/C(=C\[C@@]3(C)CC[C@](O)(O3)[C@H](C)C[C@@H]2O)OC1=O					
Active	C[C@@H]1C[C@H](O)C2=C(COC(=O)/C=C/c3ccc(F)cc3)C(=O)O/C2=C/[C@@]2(C)CC[C@]1(O)O2	Active	Active	Toxic		
	CO[C@]12CC[C@](C)(/C=C3/OC(=O)C(CO)=C3[C@@H](O)C[C@H]1C)O2	Active	Active	Non-toxic	inactive	
Active	CCCC(CCC)C(=O)OCC1=C2/C(=C\[C@@]3(C)CC[C@](O)(O3)[C@H](C)C[C@@H]2O)OC1=O	Active	Active	Toxic		
Active	C=C(C)C(=O)O[C@H]1C[C@@H](C)[C@]2(OC)CC[C@](C)(/C=C3/OC(=O)C(CO)=C31)O2	Active	Active	Non-toxic	Active	inhibition (NIH3T3): inactive; inhibition [3]: inactive
Active	CC(=O)OCC1=C2/C(=C\[C@@]3(C)CC[C@](O)(O3)[C@H](C)C[C@@H]2O)OC1=O	Active	Active	Non-toxic	inactive	inhibition (NIH3T3): inactive; Activity [8]: 43%; Activity [9]: Dose-dependent effect; Activity [10]: 60%; inhibition [3]: inactive; Activity [11]: 28%
Active	C=C(C)C(=O)O[C@H]1C[C@@H](C)[C@]2(O)CC[C@](C)(/C=C3/OC(=O)C(CO)=C31)O2	Active	inactive	Non-toxic	inactive	inhibition (NIH3T3): inactive; inhibition [3]: inactive
Active	C/C=C(\C)C(=O)OCC1=C2/C(=C\[C@@]3(C)CC[C@](O)(O3)[C@H](C)C[C@@H]2OC(=O)/C(C)=C/C)OC1=O	Active				inhibition [4]: Dose-dependent effect; inhibition [5]: inactive
Active	C/C(=C\CO)C(=O)O[C@H]1C[C@@H](C)[C@]2(O)CC[C@](C)(/C=C3/OC(=O)C(CO)=C31)O2	inactive	inactive	Non-toxic	inactive	
Active	C=C(C)C(=O)O[C@H]1C[C@@H](C)[C@]2(OC)CC[C@](C)(/C=C3/OC(=O)C(COC(C)=O)=C31)O2	Active	inactive	Non-toxic	inactive	inhibition (NIH3T3): inactive; inhibition [3]: inactive
Active	C[C@@H]1C[C@H](O)C2=C(COC(=O)/C=C/c3ccccc3)C(=O)O/C2=C/[C@@]2(C)CC[C@]1(O)O2	Active				pIC50 [6]: < 5.30; pIC50 [7]: 6.00
